pEC50, pIC50: −log10 of the molar value. The source made the active and inactive calls. The rule behind the calls is not given here.
How the values were obtained:
[1] = Clearance in Sprague-Dawley rat at 1 mg/kg, iv; assay type: ADME, organism-based; set-up: dose 1 mg/kg, route intravenous; details: in vivo
Summary of the method: (§1)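 Male Sprague-Dawley rats, n = 3, given a single iv dose in 100% DMSO, at 1 mg/kg or 2 mg/kg depending on compound. Clearance, half-life and steady-state volume of distribution were taken from plasma exposure after the iv dose.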

[2] = Inhibition of PKA
[3] = target: T1, RAC-alpha serine/threonine-protein kinase (Homo sapiens, UniProt P31749); assay: Inhibition of human AKT1 in human MDA-MB-468 cells assessed as phosphorylation-mediated nuclear translocation of GFP-tagged FKHRL1 by fluorescence microscopy; assay type: cell-based
T1 sequence (P31749 whole entry, the tested form may be a part): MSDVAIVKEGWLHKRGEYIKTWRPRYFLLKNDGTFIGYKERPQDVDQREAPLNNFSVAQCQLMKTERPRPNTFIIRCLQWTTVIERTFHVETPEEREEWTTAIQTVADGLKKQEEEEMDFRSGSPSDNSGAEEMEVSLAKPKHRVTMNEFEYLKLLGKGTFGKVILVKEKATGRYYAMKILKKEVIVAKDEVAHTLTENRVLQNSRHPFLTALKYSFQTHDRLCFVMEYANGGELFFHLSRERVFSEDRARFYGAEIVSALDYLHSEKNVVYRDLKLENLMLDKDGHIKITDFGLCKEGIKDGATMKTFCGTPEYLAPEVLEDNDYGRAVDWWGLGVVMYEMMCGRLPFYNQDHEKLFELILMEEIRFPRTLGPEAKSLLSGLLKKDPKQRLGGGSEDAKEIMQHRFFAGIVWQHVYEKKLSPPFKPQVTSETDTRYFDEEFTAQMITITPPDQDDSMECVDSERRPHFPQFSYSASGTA
Summary of the method: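 MDA-MB-468 cells stably expressing GFP-tagged FKHRL1 were treated with threefold serial dilutions of compound. Nuclear translocation of the fusion protein was scored by fluorescence microscopy. Mean ± SD where n ≥ 3, some values from a single run.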

[4] = target: T1, RAC-alpha serine/threonine-protein kinase; assay: Inhibition of AKT1 after 10 mins by [gamma33]ATP assay
[5] = Volume of distribution at steady state in Sprague-Dawley rat at 1 mg/kg, iv; assay type: ADME, organism-based; set-up: dose 1 mg/kg, route intravenous; details: in vivo, read-out: Vdss; summary of the method: as §1
[6] = Half life in Sprague-Dawley rat at 1 mg/kg, iv; assay type: ADME, organism-based; set-up: dose 1 mg/kg, route intravenous; details: in vivo; summary of the method: as §1
[7] = target: Cyclin-dependent kinase 2 (Homo sapiens, UniProt P24941); assay: Inhibition of CDK2
[8] = target: T1, RAC-alpha serine/threonine-protein kinase; assay: Inhibition of human AKT1 in human U87MG cells assessed as PRAS40 phosphorylation after 1 hr by ELISA; assay type: cell-based, U-87MG ATCC
Summary of the method: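 U87MG cells in 5% FBS medium were incubated with threefold serial dilutions of inhibitor for 1 h at 37 °C, then lysed. Phospho-PRAS40 (Thr246) was quantified by ELISA and normalized to total PRAS40. Mean ± SD where n ≥ 3.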

[9] = Selectivity ratio of IC50 for CDK2 to IC50 for AKT1
[10] = Clearance in Sprague-Dawley rat at 2 mg/kg, iv; assay type: ADME, organism-based; set-up: dose 2 mg/kg, route intravenous; details: in vivo; summary of the method: as §1
[11] = target: T2, Serine/threonine-protein kinase Sgk1 (Homo sapiens, UniProt O00141); assay: Inhibition of SGK1
T2 sequence (O00141 whole entry): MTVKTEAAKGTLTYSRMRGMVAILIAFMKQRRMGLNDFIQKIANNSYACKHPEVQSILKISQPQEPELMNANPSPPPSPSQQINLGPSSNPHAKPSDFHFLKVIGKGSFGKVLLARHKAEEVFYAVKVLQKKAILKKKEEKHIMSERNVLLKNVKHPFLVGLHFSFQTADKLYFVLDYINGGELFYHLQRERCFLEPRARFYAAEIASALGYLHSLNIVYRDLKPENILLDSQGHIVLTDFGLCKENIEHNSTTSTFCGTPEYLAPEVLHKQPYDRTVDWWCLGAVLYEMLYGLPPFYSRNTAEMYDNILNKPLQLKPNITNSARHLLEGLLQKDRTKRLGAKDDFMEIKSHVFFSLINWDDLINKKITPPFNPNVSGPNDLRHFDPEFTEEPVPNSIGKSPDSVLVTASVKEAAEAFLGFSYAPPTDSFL

[12] = Volume of distribution at steady state in Sprague-Dawley rat at 2 mg/kg, iv; assay type: ADME, organism-based; set-up: dose 2 mg/kg, route intravenous; details: in vivo, read-out: Vdss; summary of the method: as §1
Mus musculus [13] = assay: Inhibition of HGF-stimulated AKT signaling pathway in BALB/c mouse liver assessed as reduction in phosphorylated FKHRL1 level at 30 mg/kg, ip dosed up to 6 hrs before HGF challenge and measured after 5 mins by Western blot analysis; assay type: functional, organism-based; set-up: dose 30 mg/kg
[14] = Cmax in Sprague-Dawley rat at 10 mg/kg, po; assay type: ADME, organism-based; set-up: dose 10 mg/kg, route oral; details: in vivo
Summary of the method: (§2)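 Male Sprague-Dawley rats, n = 3, dosed orally at 10 mg/kg in 25% PEG 400/[…]. Cmax was taken from the oral exposure. Bioavailability was derived against the separate iv arm, which was 2 mg/kg in 100% DMSO.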

[15] = Oral bioavailability in Sprague-Dawley rat at 10 mg/kg; assay type: ADME, organism-based; details: in vivo; summary of the method: as §2
Mus musculus [16] = assay: Inhibition of HGF-stimulated AKT signaling pathway in BALB/c mouse liver assessed as reduction in phosphorylated FKHRL1 level ip dosed 1 hr before HGF challenge and measured after 5 mins by Western blot analysis; assay type: functional, organism-based
[17] = Half life in Sprague-Dawley rat at 2 mg/kg, iv; assay type: ADME, organism-based; set-up: dose 2 mg/kg, route intravenous; details: in vivo; summary of the method: as §1
[18] = Cytotoxicity against human U87MG cells after 3 days by alamar blue staining; assay type: functional, cell-based, U-87MG ATCC; details: U-87 MG, 72 h
Summary of the method: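 U-87 glioblastoma cells seeded at 6000 cells/well and exposed to compound over a concentration series for 3 days. Viability read by alamarBlue staining, run in triplicate, and EC50 derived.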

Compound | pIC50 [2] | pIC50 [4] | pIC50 [7] | also measured
N[C@H](CNc1nnc(-c2ccc3[nH]ncc3c2)s1)Cc1ccc(F)cc1 | 6.43 | 6.43 | 7.13 | –
Cc1cc2cc(-c3nnc(NC[C@@H](N)Cc4ccc(C(F)(F)F)cc4)s3)ccc2cn1 | 6.56 | 6.55 | 6.22 | –
Cc1n[nH]c2ccc(-c3nnc(NC[C@@H](N)Cc4ccccc4)s3)cc12 | 7.27 | 7.12 | 7.14 | –
Cc1n[nH]c2ccc(-c3nnc(NC[C@@H](N)Cc4ccccc4C(F)(F)F)s3)cc12 | 6.61 | 6.31 | 6.70 | –
N[C@H](CNc1nnc(-c2ccc3[nH]nc(-c4ccccc4)c3c2)s1)Cc1cccc(C(F)(F)F)c1 | 6.43 | 6.38 | 7.10 | –
Cc1n[nH]c2ccc(-c3nnc(NC[C@H](N)Cc4ccccc4)s3)cc12 | – | < 5.66 | – | –
N[C@H](CNc1nnc(-c2ccc3[nH]nc(C4CC4)c3c2)s1)Cc1ccc(C(F)(F)F)cc1 | 6.63 | 6.74 | 6.87 | –
N[C@H](CNc1nnc(-c2ccc3[nH]ncc3c2)s1)Cc1ccc(Cl)cc1Cl | 6.80 | 7.40 | 6.49 | Ratio IC50 [9]: 8
Cc1n[nH]c2ccc(-c3nnc(NC[C@@H](N)Cc4ccccc4Cl)s3)cc12 | 6.97 | 7.33 | 7.24 | –
CCc1n[nH]c2ccc(-c3nnc(NC[C@@H](N)Cc4ccccc4)s3)cc12 | – | 6.43 | – | –
Cc1n[nH]c2ccc(-c3nnc(NC[C@@H](N)Cc4ccccc4F)s3)cc12 | 6.67 | 6.70 | 6.98 | –

Stronger by pIC50 [4], values ahead:

pIC50 [2] | pIC50 [4] | pIC50 [7] | Compound | also measured
7.89 | 8.26 | 7.77 | Cc1n[nH]c2ccc(-c3nnc(NC[C@@H](N)Cc4ccc(C(F)(F)F)cc4)s3)cc12 | clearance [1]: 46.7 mL/min/kg; pIC50 [3]: 6.48; Vd [5]: 13.7 L/kg; half-life [6]: 246 min; pIC50 [8]: 6.45
6.97 | 8.22 | 7.62 | N[C@H](CNc1nnc(-c2ccc3[nH]ncc3c2)s1)Cc1ccc(C(F)(F)F)cc1 | Ratio IC50 [9]: 4; clearance [1]: 81.7 mL/min/kg; pIC50 [3]: 6.81; Vd [5]: 13.3 L/kg; half-life [6]: 150 min; pIC50 [8]: 6.35
8.19 | 8.21 | 7.46 | Cc1n[nH]c2ccc(-c3nnc(NC[C@@H](N)Cc4cccc(C(F)(F)F)c4)s3)cc12 | –
7.96 | 8.05 | 7.14 | Cc1n[nH]c2ccc(-c3nnc(NC[C@@H](N)Cc4ccc(Cl)cc4)s3)cc12 | –
7.57 | 7.85 | 7.72 | Cc1n[nH]c2ccc(-c3nnc(NC[C@@H](N)Cc4ccc(F)c(F)c4)s3)cc12 | –
8.10 | 8.52 | 7.28 | N[C@H](CNc1nnc(-c2ccc3cnccc3c2)s1)Cc1ccc(C(F)(F)F)cc1 | Ratio IC50 [9]: 20; clearance [10]: 25 mL/min/kg; pIC50 [3]: 6.16; pIC50 [11]: 5.66; Vd [12]: 3.8 L/kg; inhibition (Mus musculus [13]): Active; Cmax [14]: 430 ng/mL; bioavailability [15]: 20%; inhibition (Mus musculus [16]): Dose-dependent effect; half-life [17]: 228 min; pEC50 [18]: 6.42; pIC50 [8]: 6.61
6.80 | 7.62 | 7.39 | N[C@H](CNc1nnc(-c2ccc3[nH]ncc3c2)s1)Cc1ccc(Cl)cc1 | –
7.82 | 7.72 | 7.77 | Cc1n[nH]c2ccc(-c3nnc(NC[C@@H](N)Cc4cccc(Cl)c4)s3)cc12 | –
6.64 | 7.42 | – | Cc1n[nH]c2ccc(-c3nnc(NC[C@@H](N)Cc4cccc(F)c4)s3)cc12 | –
7.37 | 7.74 | 7.15 | Cc1n[nH]c2ccc(-c3nnc(NC[C@@H](N)Cc4ccc(Cl)cc4Cl)s3)cc12 | –
6.93 | 7.60 | – | N[C@H](CNc1nnc(-c2ccc3[nH]ncc3c2)s1)Cc1cccc(C(F)(F)F)c1 | –

From ChEMBL document CHEMBL1154933, “2-Aminothiadiazole inhibitors of AKT1 as potential cancer therapeutics” (Bioorg Med Chem Lett, 2010)
